Test results as given in ChEMBL document CHEMBL1136779 (J Med Chem, 2003).

B1: Carboxypeptidase G2 (Pseudomonas aeruginosa (strain ATCC 15692 / PAO1 / 1C / PRS 101 / LMG12228)), Q9I056 (protein)
chain: MHARRLPRLLPLALAFLLSPAAFAADTPAAELLRQAEAERPAYLDTLRQLVAVDSGTGQAEGLGQLSALLAERLQALGAQVRSAPATPSAGDNLVATLDGTGSKRFLLMIHYDTVFAAGSAAKRPFREDAERAYGPGVADAKGGVAMVLHALALLRQQGFRDYGRITVLFNPDEETGSAGSKQLIAELARQQDYVFSYEPPDRDAVTVATNGIDGLLLEVKGRSSHAGSAPEQGRNAILELSHQLLRLKDLGDPAKGTTLNWTLARGGEKRNIIPAEASAEADMRYSDPAESERVLADARKLTGERLVADTEVSLRLDKGRPPLVKNPASQRLAETAQTLYGRIGKRIEPIAMRFGTDAGYAYVPGSDKPAVLETLGVVGAGLHSEAEYLELSSIAPRLYLTVALIRELSAD

Columns and labels:
[1] = Ratio of the half-life period of the prodrug and the drug was determined; type: ADME
WiDr [2] = assay: Cytotoxicity in WiDr cells expressing surface-tethered carboxypeptidase G2 (CPG2); type: functional, cell-based; conditions: Homo sapiens
How it was run: (§1)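 WiDr cells stably expressing surface-tethered CPG2 (stCPG2(Q)3) or β-galactosidase control; 2 × 10⁶ cells seeded, confluent after 48 h. Compound in DMSO stock diluted in medium, re-added at similar concentration after 1 h, further 20 h exposure. Cells reseeded in quadruplicate at ~2 × 10³/well, grown until controls confluent; SRB stain, 590 nm. IC50 from log dose-response sigmoid fit.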

WiDr [3] = assay: Cytotoxicity in WiDr cells expressing beta-galactosidase control; type: functional, cell-based; conditions: Homo sapiens; how it was run: as §1
[4] = Half-life period (prodrug) was determined; type: ADME
How it was run: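 Aqueous stability: 100 µM compound in CPG2 assay buffer (100 mM Tris-HCl pH 7.3, 260 µM ZnCl₂). Remaining parent measured by isocratic reverse-phase HPLC (10 mM ammonium acetate pH 5.0/methanol, UV 250 or 265-275 nm) at several times. Half-life from one-phase exponential decay fit. Labile compounds instead followed by absorbance change over 3 min; t½ = 0.69/rate constant.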

[5] = biological target: T1, Carboxypeptidase G2 (Pseudomonas aeruginosa (strain ATCC 15692 / PAO1 / 1C / PRS 101 / LMG12228)) (UniProt Q9I056); assay: (§2) The kinetics of activation of the self-immolative prodrug by Carboxypeptidase G2 was measured
T1 sequence (whole entry): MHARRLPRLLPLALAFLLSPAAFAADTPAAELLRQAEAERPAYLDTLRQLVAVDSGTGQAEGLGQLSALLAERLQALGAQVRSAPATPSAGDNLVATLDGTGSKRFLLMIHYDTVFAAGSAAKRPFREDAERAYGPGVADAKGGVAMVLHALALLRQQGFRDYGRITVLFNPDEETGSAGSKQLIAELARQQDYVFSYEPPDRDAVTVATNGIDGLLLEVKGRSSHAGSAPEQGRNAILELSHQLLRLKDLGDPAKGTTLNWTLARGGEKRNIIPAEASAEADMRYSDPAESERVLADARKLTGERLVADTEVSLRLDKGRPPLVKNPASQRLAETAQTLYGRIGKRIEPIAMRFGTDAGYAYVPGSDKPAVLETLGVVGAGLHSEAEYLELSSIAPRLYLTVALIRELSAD
How it was run: (§3)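 CPG2 (50 mU) with prodrug 5-50 µM in 5 µM steps in CPG2 assay buffer (100 mM Tris-HCl pH 7.3, 260 µM ZnCl₂), 37 °C. Remaining prodrug quantified by HPLC at 0, 5, 10, 15 and 20 min; Km and kcat derived.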

WiDr [6] = assay: Compound was tested for cytotoxicity in WiDr cells engineered for stable expression of surface-tethered CPG2; type: functional, cell-based; conditions: Homo sapiens; how it was run: as §1
WiDr [7] = assay: Compound was tested for cytotoxicity in WiDr cells engineered for stable expression of beta-galactosidase; type: functional, cell-based; conditions: Homo sapiens; how it was run: as §1
[8] = biological target: T1, Carboxypeptidase G2 (Pseudomonas aeruginosa (strain ATCC 15692 / PAO1 / 1C / PRS 101 / LMG12228)); assay: Ratio of kinetic constants Kcat and Km was determined against Carboxypeptidase G2; how it was run: as §3
[9] = compound: O=C(O)CC[C@H](NC(=O)Oc1ccc(CO)cc1)C(=O)O; assay: as §2; how it was run: as §3
[10] = compound: CN(C(=O)OCc1ccc(NC(=O)N[C@@H](CCC(=O)O)C(=O)O)cc1)c1ccc(N(CCCl)CCCl)cc1; assay: as §2; how it was run: as §3
[11] = compound: O=C(O)CC[C@H](NC(=O)Oc1ccc(COC(=O)Nc2ccccc2N(CCCl)CCCl)cc1)C(=O)O; assay: as §2; how it was run: as §3
[12] = compound: O=C(O)CC[C@H](NC(=O)Oc1ccc(COC(=O)Nc2ccc(N(CCCl)CCCl)cc2)cc1)C(=O)O; assay: as §2; how it was run: as §3
[13] = compound: CN(C(=O)OCc1ccc(OC(=O)N[C@@H](CCC(=O)O)C(=O)O)cc1)c1ccc(N(CCCl)CCCl)cc1; assay: as §2; how it was run: as §3
[14] = compound: O=C(O)CC[C@H](NC(=O)Nc1ccc(CO)cc1)C(=O)O; assay: as §2; how it was run: as §3
[15] = compound: O=C(O)CC[C@H](NC(=O)Nc1ccc(COC(=O)Nc2ccc(N(CCCl)CCCl)cc2)cc1)C(=O)O; assay: as §2; how it was run: as §3
[16] = compound: O=C(O)CC[C@H](NC(=O)Nc1ccc(COC(=O)Nc2ccccc2N(CCCl)CCCl)cc1)C(=O)O; assay: as §2; how it was run: as §3

Row | Molecule | Ratio [1] | IC50 (WiDr [2]) | IC50 (WiDr [3]) | T1/2 [4] | k cat [5] | further results
1 | O=C(O)CC[C@H](NC(=O)Oc1ccc(COC(=O)Nc2ccc(N(CCI)CCI)cc2)cc1)C(=O)O | 2 | 1.3 µM | 53.6 µM | 0.98 min | – | –
2 | O=C(O)CC[C@H](NC(=O)Oc1ccc(COC(=O)Nc2ccc(N(CCCl)CCCl)cc2)cc1)C(=O)O | – | – | – | – | < 10 s⁻¹ | –
3 | CN(C(=O)OCc1ccc(NC(=O)N[C@@H](CCC(=O)O)C(=O)O)cc1)c1ccc(N(CCBr)CCBr)cc1 | 1 | 4.1 µM | – | 2.8 min | – | –
4 | O=C(O)CC[C@H](NC(=O)Nc1ccc(COC(=O)Nc2ccc(N(CCI)CCI)cc2)cc1)C(=O)O | 1.9 | 1.8 µM | 180 µM | 0.97 min | – | –
5 | CS(=O)(=O)OCCN(CCCl)c1ccc(C(=O)N[C@@H](CCC(=O)O)C(=O)O)cc1 | 2.3 | – | – | 59 min | – | IC50 (WiDr [6]): 100 µM; IC50 (WiDr [7]): 3230 µM
6 | CN(C(=O)OCc1ccc(NC(=O)N[C@@H](CCC(=O)O)C(=O)O)cc1)c1ccc(N(CCCl)CCCl)cc1 | 20.9 | 2.5 µM | 39.7 µM | 173.6 min | 5.5 s⁻¹ | k cat/Km [8]: 0.91
7 | CN(C(=O)OCc1ccc(OC(=O)N[C@@H](CCC(=O)O)C(=O)O)cc1)c1ccc(N(CCBr)CCBr)cc1 | 1 | 3.6 µM | 27.2 µM | 2.7 min | – | –
8 | O=C(O)CC[C@H](NC(=O)Nc1ccc(COC(=O)Nc2ccccc2N(CCBr)CCBr)cc1)C(=O)O | 3.5 | 4.7 µM | 118 µM | 3 min | – | –
9 | CS(=O)(=O)OCCN(CCOS(C)(=O)=O)c1ccccc1NC(=O)OCc1ccc(OC(=O)N[C@@H](CCC(=O)O)C(=O)O)cc1 | – | 40 µM | 208 µM | 10.8 min | – | –
10 | O=C(O)CC[C@H](NC(=O)Oc1ccc(COC(=O)Nc2ccccc2N(CCBr)CCBr)cc1)C(=O)O | 3.5 | 95.2 µM | 183 µM | 3.74 min | – | –
11 | O=C(O)CC[C@H](NC(=O)Nc1ccc(COC(=O)Nc2ccc(N(CCCl)CCCl)cc2)cc1)C(=O)O | – | – | – | – | 10 s⁻¹ | –
12 | CN(C(=O)OCc1ccc(OC(=O)N[C@@H](CCC(=O)O)C(=O)O)cc1)c1ccc(N(CCCl)CCCl)cc1 | 20.6 | 1.7 µM | 19.6 µM | 173.6 min | 4.32 s⁻¹ | k cat/Km [8]: 1.78
13 | O=C(O)CC[C@H](NC(=O)Oc1ccc(COC(=O)Nc2ccccc2N(CCI)CCI)cc1)C(=O)O | – | 19 µM | 73.3 µM | 2.1 min | – | –
14 | O=C(O)CC[C@H](NC(=O)Oc1ccc(CO)cc1)C(=O)O | – | – | – | – | 140 s⁻¹ | k cat/Km [8]: 82.3
15 | O=C(O)CC[C@H](NC(=O)Nc1ccc(COC(=O)Nc2ccccc2N(CCCl)CCCl)cc1)C(=O)O | 13.9 | 4.5 µM | 21.1 µM | 107.5 min | 2.92 s⁻¹ | k cat/Km [8]: 5.31
16 | CN(C(=O)OCc1ccc(OC(=O)N[C@@H](CCC(=O)O)C(=O)O)cc1)c1ccc(N(CCI)CCI)cc1 | 7.7 | 2.6 µM | 21.5 µM | 4.6 min | – | –
17 | CN(C(=O)OCc1ccc(NC(=O)N[C@@H](CCC(=O)O)C(=O)O)cc1)c1ccc(N(CCI)CCI)cc1 | 6.5 | 1.5 µM | – | 3.9 min | – | –
18 | O=C(O)CC[C@H](NC(=O)Nc1ccc(COC(=O)Nc2ccc(N(CCBr)CCBr)cc2)cc1)C(=O)O | 0.4 | 3.1 µM | 205 µM | 0.85 min | – | –
19 | O=C(O)CC[C@H](NC(=O)Oc1ccc(COC(=O)Nc2ccccc2N(CCCl)CCCl)cc1)C(=O)O | 11.9 | 28.1 µM | 38.1 µM | 146.3 min | 4.27 s⁻¹ | k cat/Km [8]: 4.14
20 | CS(=O)(=O)OCCN(CCCl)c1ccccc1NC(=O)OCc1ccc(OC(=O)N[C@@H](CCC(=O)O)C(=O)O)cc1 | – | 28.5 µM | 148 µM | 10 min | – | –
21 | O=C(O)CC[C@H](NC(=O)Oc1ccc(COC(=O)Nc2ccc(N(CCBr)CCBr)cc2)cc1)C(=O)O | 0.4 | 2.6 µM | 99.7 µM | 0.9 min | – | –
22 | O=C(O)CC[C@H](NC(=O)Nc1ccc(CO)cc1)C(=O)O | – | – | – | – | 65.4 s⁻¹ | k cat/Km [8]: 21.1
23 | O=C(O)CC[C@H](NC(=O)Nc1ccc(COC(=O)Nc2ccccc2N(CCI)CCI)cc1)C(=O)O | – | 3 µM | 149 µM | 2.7 min | – | –
24 | B1 | – | – | – | – | – | Km [9]: 1.7 µM; Km [10]: 6.05 µM; Km [11]: 1.02 µM; Km [12]: < 5 µM; Km [13]: 2.43 µM; Km [14]: 3.1 µM; Km [15]: < 5 µM; Km [16]: 0.55 µM
